An excerpt weighted towards active compounds, which were near 2.3% of everything screened.
ADAM17 inh – inhibits human ADAM17 | recombinant ADAM17, EDANS/DABCYL FRET peptide cleavage | inhibition, % at 6.95 µM | actives 0.83% (n = 370,000) | AID 720648;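 active means inhibition above the mean of compounds lying between control limits plus 3 SD, set per campaign, cut at about 8.5% in these data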;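 further: 0% = DMSO-only wells as the low control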
Target sequence (P78536 215-824 limits assumed): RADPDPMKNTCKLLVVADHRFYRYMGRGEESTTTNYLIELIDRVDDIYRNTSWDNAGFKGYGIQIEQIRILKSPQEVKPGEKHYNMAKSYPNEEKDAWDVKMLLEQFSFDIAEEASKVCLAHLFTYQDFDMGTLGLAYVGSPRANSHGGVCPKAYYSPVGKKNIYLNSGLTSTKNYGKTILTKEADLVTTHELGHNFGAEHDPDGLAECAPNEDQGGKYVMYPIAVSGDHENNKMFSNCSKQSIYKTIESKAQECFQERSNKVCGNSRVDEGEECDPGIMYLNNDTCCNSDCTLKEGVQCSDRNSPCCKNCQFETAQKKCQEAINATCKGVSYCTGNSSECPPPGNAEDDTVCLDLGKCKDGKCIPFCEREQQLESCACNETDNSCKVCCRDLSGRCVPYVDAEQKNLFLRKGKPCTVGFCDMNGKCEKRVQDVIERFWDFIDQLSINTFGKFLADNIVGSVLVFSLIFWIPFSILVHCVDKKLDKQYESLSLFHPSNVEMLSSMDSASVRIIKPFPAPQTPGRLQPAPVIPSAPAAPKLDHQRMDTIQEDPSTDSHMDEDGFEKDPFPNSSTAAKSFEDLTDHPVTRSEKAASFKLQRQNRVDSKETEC
PLCg1 inh – inhibitors of human phospholipase C gamma1; purified PLC-gamma1, fluorogenic substrate, fluorescence; inhibition, % at 12.2 µM; P19174; AID 720700; actives 0.84% (n = 370,000); in the data active means inhibition above about 9.5%
Tn6 DDE FP – disrupts Tn6 cyclic peptide binding to fibrin D-Dimer-E complex; Fibrin DD(E) TRITC-Tn6 fluorescence polarization displacement; inhibition, % at 8.3 µM; actives 0.21% (n = 370,000); AID 720509;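 active means inhibition above a per-campaign cutoff: mean of compounds within control limits plus 3 SD, cut at about 15% in these data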;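 further: 0% = median of all compound wells on the plate and 100% = blocking peptide control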
PLC-beta3 inh – inhibitors of human phospholipase C beta3 | inhibition, % at 12.2 µM | AID 720704 | Q01970 | actives 0.18% (n = 370,000) | Purified PLC-beta3, fluorogenic substrate, fluorescence; in the data active means inhibition above about 11%;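 further: 0% = median of compound wells on plate and 100% = full blocker control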
ADAM10 inh – inhibits human ADAM10. recombinant ADAM10, EDANS/DABCYL FRET peptide cleavage, 3 h. inhibition, % at 7 µM. actives 0.62% (n = 370,000). AID 720582;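 active means inhibition above a per-campaign cutoff equal to the mean of compounds falling between control-based bounds plus 3 SD, cut at about 20% in these data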;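 further: 0% = DMSO wells while the 100% control is not disclosed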
DDE Tn7 FP inh – DD(E)-Tn7 binding inhibition, primary FP screen; FP displacement of FITC-Tn7 peptide from fibrin DD(E); 0% = median of compound wells per plate; inhibition, % at 8.3 µM; actives 0.13% (n = 370,000); AID 720508;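 active means inhibition above the mean of compounds falling within the control limits plus 3 SD of them, cut at about 14% in these data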;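 further: 0% = plate median of compound wells and 100% = 10 µM Aha-Tn7 peptide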
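Measure: % inhibition scaled between sample-field median and high-control FP; Test system: human fibrin DD(E); Quantity: 2 µM final DD(E) protein; Doses: one dose, 8.3 µM nominal; Schedule: compound with protein 10 min, then 3 h after probe, room temperature; Detection: fluorescence polarization; Medium: Tris buffer with calcium and detergent, pH 7.8.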
ADAM10 confirm – confirmation of inhibitors of human ADAM10; shares compounds with ADAM10 inh; ADAM10 QFRET peptide cleavage, EDANS fluorescence; inhibition, % at 6.95 µM; actives 1% (n = 2,100); AID 743208;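 active means inhibition above about 20% chosen separately for each screening run, limit read from the data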;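 further: 0% = DMSO wells and 100% = marimastat wells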
ADAM17 counter – counter-screen for ADAM10 exosite inhibitors: inhibitors of human ADAM17; ADAM17 QFRET peptide cleavage, EDANS fluorescence; shares compounds with ADAM10 inh; actives 0.5% (n = 2,100); inhibition, % at 6.95 µM;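 active means mean triplicate inhibition above the solvent-only control wells' mean plus 3 SD, cut at about 12% in these data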;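 further: 0% = DMSO wells and 100% = marimastat wells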
ADAM10 ctr – ADAM10 inhibition, counter-screen for ADAM17 exosite hits; shares compounds with ADAM17 inh; inhibition, % at 6.95 µM; recombinant ADAM10, EDANS/DABCYL FRET peptide cleavage, 3 h; actives 47% (n = 2,900);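 active means mean inhibition over the triplicate runs exceeds the activity threshold set in the earlier primary screen, cut at about 20% in these data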;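 further: 0% = DMSO wells and 100% = marimastat wells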
ADAM17 confirm – confirmation of inhibitors of human ADAM17; AID 743257; recombinant ADAM17, EDANS/DABCYL QFRET peptide cleavage; actives 65% (n = 2,900); inhibition, % at 6.95 µM; shares compounds with ADAM17 inh;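 active means mean inhibition across replicates above the hit cutoff set in the primary screen, cut at about 8.5% in these data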;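 further: 0% = DMSO wells and 100% = marimastat wells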
* hit, by the source's call; ! = not confirmed by another sample.

For COc1ccc(-c2cc(-c3nnc(SCC(=O)Nc4nccs4)n3N)[nH]n2)cc1 the results were ADAM17 inh -2.0, PLCg1 inh 2.7, Tn6 DDE FP 1.4, PLC-beta3 inh 3.3, ADAM10 inh -0.7 and DDE Tn7 FP inh -2.3.
Nc1nc(-c2ccccc2)c(N=Nc2ccccc2Cl)s1 was read as ADAM17 inh 15.9*, PLCg1 inh -0.7, Tn6 DDE FP -2.2, PLC-beta3 inh 3.4, ADAM10 inh 25.6*, DDE Tn7 FP inh -11.6, ADAM10 confirm 14.4, ADAM17 counter 4.6, ADAM10 ctr 39.7* and ADAM17 confirm 25.1*.
`CCN(c1ccccc1)S(=O)(=O)c1cc(C(=O)OC(C)C(=O)Nc2ccc3c(c2)OCCO3)ccc1C` (centres undefined) gave ADAM17 inh 15.1*, PLCg1 inh 5.4, Tn6 DDE FP 1.5, PLC-beta3 inh 5.6, ADAM10 inh 27.5*, DDE Tn7 FP inh 3.7, ADAM10 confirm 8.0, ADAM17 counter 3.2, ADAM10 ctr 17.3 and ADAM17 confirm 13.1*.
Screening O=C(Cn1c(=O)c2cccn2c2cccnc21)NCCCN1CCN(c2ccccc2)CC1 returned ADAM17 inh -6.8, PLCg1 inh 4.2, Tn6 DDE FP -5.2, PLC-beta3 inh 6.6, ADAM10 inh -11.2 and DDE Tn7 FP inh 3.8.
For COc1ccc(/C=C(/C(=O)Nc2ccccc2C(=O)NC(C)C)c2ccccc2)cc1 the results were ADAM17 inh 9.6*, PLCg1 inh 2.2, Tn6 DDE FP -0.3, PLC-beta3 inh -3.6, ADAM10 inh 20.1*, DDE Tn7 FP inh -5.3, ADAM10 confirm 9.6, ADAM17 counter 2.5, ADAM10 ctr 14.8 and ADAM17 confirm 8.5.
For O=C(NCc1cccc(Cl)c1)c1ccc(S(=O)(=O)Nc2cccc(C(F)(F)F)c2)cc1 the results were ADAM17 inh 15.3*, PLCg1 inh 7.1, Tn6 DDE FP -10.8, PLC-beta3 inh 7.2, ADAM10 inh 38.9*, DDE Tn7 FP inh -3.4, ADAM10 confirm 4.6, ADAM17 counter 1.1, ADAM10 ctr 34.4* and ADAM17 confirm 17.9*.
`O=C(OC12CCCN(C1)/C(=C/c1cccc(Cl)c1)C2)c1ccc(Cl)cc1` (centres undefined) gave ADAM17 inh 3.3, PLCg1 inh 3.8, Tn6 DDE FP -0.1, PLC-beta3 inh -3.6, ADAM10 inh 3.5 and DDE Tn7 FP inh -8.7.
O=C(NC1CCCCN(Cc2cccc(Cl)c2)C1=O)c1ccc(Cl)cc1Cl (centres undefined) was read as ADAM17 inh -2.1, PLCg1 inh 5.2, Tn6 DDE FP -1.5, PLC-beta3 inh -0.9, ADAM10 inh 4.8 and DDE Tn7 FP inh -2.6.
Screening CNC(=O)[C@@H](NC(=O)[C@H](CC(C)C)[C@H](O)C(=O)NO)C(C)(C)C returned ADAM17 inh 99.0*, PLCg1 inh 0.7, Tn6 DDE FP 0.7, PLC-beta3 inh 0.6, ADAM10 inh 95.2*, DDE Tn7 FP inh 5.0, ADAM10 confirm 99.9*, ADAM17 counter 102.1*, ADAM10 ctr 105.8* and ADAM17 confirm 101.9*.
For O=C(c1ccc(C(F)(F)F)cc1)N1CCC(=O)N([C@H](COCc2ccc(C(F)(F)F)cc2)Cc2ccccc2)CC1 the results were ADAM17 inh 12.2*, PLCg1 inh 2.5, Tn6 DDE FP 3.7, PLC-beta3 inh 2.7, ADAM10 inh 27.7*, DDE Tn7 FP inh -1.4, ADAM10 confirm 7.5, ADAM17 counter 2.0, ADAM10 ctr 28.3* and ADAM17 confirm 16.1*.
`CC(=O)Nc1ccc2nc(SCC(=O)NCCOc3ccccc3)sc2c1` gave ADAM17 inh -2.9, PLCg1 inh 6.7, Tn6 DDE FP 1.3, PLC-beta3 inh -0.6, ADAM10 inh -4.9 and DDE Tn7 FP inh 4.5.
`Cc1nn(CCC(=O)NNC(=O)Nc2ccc(Cl)cc2)c(C)c1[N+](=O)[O-]` gave ADAM17 inh 3.9, PLCg1 inh 4.5, Tn6 DDE FP -1.6, PLC-beta3 inh -0.4, ADAM10 inh 12.5 and DDE Tn7 FP inh 4.6.
Screening O=C(NCc1ccccc1)c1onc(CSc2ccccc2)c1C(=O)NCC1CC1 returned ADAM17 inh 11.8*, PLCg1 inh -1.1, Tn6 DDE FP -10.6, PLC-beta3 inh -3.2, ADAM10 inh 25.3*, DDE Tn7 FP inh 6.3, ADAM10 confirm 7.4, ADAM17 counter 3.1, ADAM10 ctr 40.8* and ADAM17 confirm 21.8*.
For CC(C)C[C@H](NC(=O)c1nc[nH]c1C(=O)NCC(=O)OCc1ccccc1)C(=O)OCc1ccccc1 the results were ADAM17 inh 23.8*, PLCg1 inh 9.5, Tn6 DDE FP -9.1, PLC-beta3 inh -3.8, ADAM10 inh 45.0*, DDE Tn7 FP inh -13.3, ADAM10 confirm 6.4, ADAM17 counter 2.3, ADAM10 ctr 36.3* and ADAM17 confirm 20.6*.
Screening Cc1ccc(S(=O)(=O)Nc2ccc(-c3nnc(SCc4ccccc4Cl)o3)cc2)cc1 returned ADAM17 inh 9.6*, PLCg1 inh 6.0, Tn6 DDE FP 3.6, PLC-beta3 inh -1.4, ADAM10 inh 23.3*, DDE Tn7 FP inh -13.2, ADAM10 confirm 11.3, ADAM17 counter 2.7, ADAM10 ctr 33.6* and ADAM17 confirm 17.1*.
Screening COc1ccc(C(C(=O)NC2CCCCC2)N(C(=O)c2sc(C)nc2C)c2ccccc2C)cc1 (centres undefined) returned ADAM17 inh 9.6*, PLCg1 inh 9.9*, Tn6 DDE FP -3.4, PLC-beta3 inh 8.9, ADAM10 inh 19.8*, DDE Tn7 FP inh -4.3, ADAM10 confirm 1.6, ADAM17 counter -0.2, ADAM10 ctr 2.8 and ADAM17 confirm 3.8.
CCn1c(CNC(=O)COc2ccc(C(C)C)cc2)nnc1SCC(=O)Nc1ccc(F)cc1 was read as ADAM17 inh 4.1, PLCg1 inh 1.6, Tn6 DDE FP 6.9, PLC-beta3 inh 1.9, ADAM10 inh 2.6 and DDE Tn7 FP inh -7.2.
For N#CCC[C@H]1CC[C@]2(CCCN(C(=O)C3CCCCC3)C2)O1 the results were ADAM17 inh 2.9, PLCg1 inh 1.9, Tn6 DDE FP 8.1, PLC-beta3 inh 1.3, ADAM10 inh 1.9 and DDE Tn7 FP inh 2.2.

From PubChem BioAssay
